Source: ChEMBL document CHEMBL3124823, “1,2,3-Triazole-containing derivatives of rupestonic acid: click-chemical synthesis and antiviral activities against influenza viruses” (Eur J Med Chem, 2014)
≈ marks a conversion by molar mass, not a printed value.

Tested on: Influenza A virus
Assay: Antiviral activity against oseltamivir-resistant Influenza A virus (A/Tianjinjinnan/15/2009/H1N1) infected in MDCK cells assessed as inhibition of virus-induced cytopathicity after 40 hrs
Type: functional, organism-based
Settings: A/Tianjin-Jinnan/15/2009(H1N1)
How it was run: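 CPE reduction in MDCK cells: cells grown 24 h at 37 °C, 5% CO2, then infected and held 2 h at 37 °C before the inoculum was removed. Threefold serial drug dilutions (8 levels from 20 mg/mL DMSO stocks) were added and incubated 40 h at 37 °C. CPE inhibition was scored against cell and virus controls to give IC50. Ribavirin and oseltamivir were the controls.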

Compound | IC50
C=C(C(=O)NCc1cn(Cc2cccc(C)c2)nn1)[C@@H]1CC[C@H](C)[C@@H]2CC(=O)C(C)=C2C1 | > 22.2 µg/mL
C=C(C(=O)OCc1cn(Cc2ccc(Cl)cc2)nn1)[C@@H]1CC[C@H](C)[C@@H]2CC(=O)C(C)=C2C1 | > 22.2 µg/mL
C=C(C(=O)OCc1cn(Cc2ccc(Cl)c(Cl)c2)nn1)[C@@H]1CC[C@H](C)[C@@H]2CC(=O)C(C)=C2C1 | > 7.41 µg/mL
C=C(C(=O)OCc1cn(Cc2cccc(Cl)c2)nn1)[C@@H]1CC[C@H](C)[C@@H]2CC(=O)C(C)=C2C1 | > 66.7 µg/mL
C=C(C(=O)NCc1cn(C2CCCCC2)nn1)[C@@H]1CC[C@H](C)[C@@H]2CC(=O)C(C)=C2C1 | 22.2 µg/mL (≈ 54.1 µM)
C=C(C(=O)NCc1cn(Cc2ccccc2F)nn1)[C@@H]1CC[C@H](C)[C@@H]2CC(=O)C(C)=C2C1 | > 66.7 µg/mL
C=C(C(=O)NCc1cn(Cc2ccc(Cl)cc2)nn1)[C@@H]1CC[C@H](C)[C@@H]2CC(=O)C(C)=C2C1 | > 2.47 µg/mL
CCOC(=O)C1=C[C@@H](OC(CC)CC)[C@H](NC(C)=O)[C@@H](N)C1 [OSELTAMIVIR] | > 500 µg/mL
C=C(C(=O)NCc1cn(Cc2ccc(F)cc2)nn1)[C@@H]1CC[C@H](C)[C@@H]2CC(=O)C(C)=C2C1 | > 66.7 µg/mL
C=C(C(=O)NCc1cn(Cc2cccc(OC)c2)nn1)[C@@H]1CC[C@H](C)[C@@H]2CC(=O)C(C)=C2C1 | > 22.2 µg/mL
C=C(C(=O)OCc1cn(Cc2ccccc2Cl)nn1)[C@@H]1CC[C@H](C)[C@@H]2CC(=O)C(C)=C2C1 | 59.2 µg/mL (≈ 130 µM)
C=C(C(=O)NCc1cn(Cc2ccc(C)cc2)nn1)[C@@H]1CC[C@H](C)[C@@H]2CC(=O)C(C)=C2C1 | > 22.2 µg/mL
C=C(C(=O)OCc1cn(Cc2ccccc2)nn1)[C@@H]1CC[C@H](C)[C@@H]2CC(=O)C(C)=C2C1 | > 7.41 µg/mL
C=C(C(=O)NCc1cn(Cc2ccc(OC)cc2)nn1)[C@@H]1CC[C@H](C)[C@@H]2CC(=O)C(C)=C2C1 | > 22.2 µg/mL
C=C(C(=O)OCc1cn(Cc2ccc(F)cc2)nn1)[C@@H]1CC[C@H](C)[C@@H]2CC(=O)C(C)=C2C1 | > 22.2 µg/mL
C=C(C(=O)NCc1cn(Cc2cccc(F)c2)nn1)[C@@H]1CC[C@H](C)[C@@H]2CC(=O)C(C)=C2C1 | > 22.2 µg/mL

Compound | IC50
C=C(C(=O)NCc1cn(Cc2ccccc2)nn1)[C@@H]1CC[C@H](C)[C@@H]2CC(=O)C(C)=C2C1 | > 22.2 µg/mL
C=C(C(=O)OCc1cn(Cc2ccc(C)cc2)nn1)[C@@H]1CC[C@H](C)[C@@H]2CC(=O)C(C)=C2C1 | > 22.2 µg/mL
C=C(C(=O)OCc1cn(Cc2cccc(OC)c2)nn1)[C@@H]1CC[C@H](C)[C@@H]2CC(=O)C(C)=C2C1 | > 22.2 µg/mL
C=C(C(=O)OCc1cn(Cc2cccc(C)c2)nn1)[C@@H]1CC[C@H](C)[C@@H]2CC(=O)C(C)=C2C1 | 19.7 µg/mL (≈ 45.5 µM)
C=C(C(=O)OCc1cn(Cc2cccc(F)c2)nn1)[C@@H]1CC[C@H](C)[C@@H]2CC(=O)C(C)=C2C1 | > 22.2 µg/mL
C=C(C(=O)NCc1cn(Cc2ccccc2Cl)nn1)[C@@H]1CC[C@H](C)[C@@H]2CC(=O)C(C)=C2C1 | > 7.41 µg/mL
C=C(C(=O)NCc1cn(Cc2ccc(Cl)c(Cl)c2)nn1)[C@@H]1CC[C@H](C)[C@@H]2CC(=O)C(C)=C2C1 | 22.2 µg/mL (≈ 45.6 µM)
C=C(C(=O)NCc1cn(C2C=CCCC2)nn1)[C@@H]1CC[C@H](C)[C@@H]2CC(=O)C(C)=C2C1 (some centres not stated) | 19.7 µg/mL (≈ 48.3 µM)
NC(=O)c1ncn([C@@H]2O[C@H](CO)[C@@H](O)[C@H]2O)n1 [RIBAVIRIN] | 6.5 µg/mL (≈ 26.6 µM)
C=C(C(=O)OCc1cn(Cc2ccccc2F)nn1)[C@@H]1CC[C@H](C)[C@@H]2CC(=O)C(C)=C2C1 | > 22.2 µg/mL
C=C(C(=O)OCc1cn(Cc2ccccc2C)nn1)[C@@H]1CC[C@H](C)[C@@H]2CC(=O)C(C)=C2C1 | > 22.2 µg/mL
C=C(C(=O)NCc1cn(Cc2ccccc2C)nn1)[C@@H]1CC[C@H](C)[C@@H]2CC(=O)C(C)=C2C1 | > 22.2 µg/mL
C=C(C(=O)OCc1cn(C2C=CCCC2)nn1)[C@@H]1CC[C@H](C)[C@@H]2CC(=O)C(C)=C2C1 (some centres not stated) | > 7.41 µg/mL
C=C(C(=O)OCc1cn(Cc2ccc(OC)cc2)nn1)[C@@H]1CC[C@H](C)[C@@H]2CC(=O)C(C)=C2C1 | 22.2 µg/mL (≈ 49.4 µM)
C=C(C(=O)OCc1cn(C2CCCCC2)nn1)[C@@H]1CC[C@H](C)[C@@H]2CC(=O)C(C)=C2C1 | 59.2 µg/mL (≈ 144 µM)
C=C(C(=O)NCc1cn(Cc2cccc(Cl)c2)nn1)[C@@H]1CC[C@H](C)[C@@H]2CC(=O)C(C)=C2C1 | > 7.41 µg/mL
